Compound activity (PubChem)
MrgX1 ag: agonists of human MrgX1 receptor; MrgX1-HEK293 cells, Fluo-4 calcium fluorescence, agonist mode; stronger effect = higher value; B-score at 10 µM; AID 588627; Q96LB2; actives 0.44% (n = 310,000);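 active = calcium response B-score plate-corrected fluorescence ratio at least 3 library SD, with starting fluorescence B-score inside 5 SD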
Target sequence (Q96LB2 whole entry, looked up): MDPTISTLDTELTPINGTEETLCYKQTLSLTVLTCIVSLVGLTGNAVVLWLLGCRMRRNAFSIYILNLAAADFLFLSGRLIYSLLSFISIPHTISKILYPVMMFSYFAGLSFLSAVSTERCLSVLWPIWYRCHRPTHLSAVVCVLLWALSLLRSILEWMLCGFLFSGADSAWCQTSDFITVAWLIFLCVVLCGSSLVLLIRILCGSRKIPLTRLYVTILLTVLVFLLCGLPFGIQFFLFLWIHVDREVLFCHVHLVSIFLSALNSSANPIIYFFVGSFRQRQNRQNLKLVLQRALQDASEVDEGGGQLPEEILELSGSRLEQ
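System – MrgX1-expressing HEK293 cells · Incubation – cells plated overnight, dye loaded 0.5 h 37 °C, 0.5 h room temperature · Technique – kinetic Fluo-4 NW fluorescence of intracellular calcium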
MrgX1 allo act: human MrgX1 positive allosteric modulation, primary screen. MrgX1-HEK293, Fluo-4 calcium flux, FDSS; stronger effect = higher value. B-score at 10 µM. actives 0.63% (n = 310,000). Q96LB2;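 active = plate-corrected calcium response at least 3 library SD above typical, normal starting fluorescence, not activating the receptor alone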;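 note: compound read alongside a low EC10 to EC30 dose of BAM8-22 agonist; peak minus trough fluorescence over baseline measured at the second addition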
RGS4 pot: potentiators or activators of RGS4 | HEK293 M3R/inducible RGS4, carbachol calcium flux Fluo4; stronger effect = lower value | B-score at 10 µM | actives 0.92% (n = 310,000) | AID 463111;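 active = B-score of the integrated calcium signal more than 4 SD below the library mean, with starting fluorescence not abnormally high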;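 note: negative B-score means reduced calcium response which marks RGS4 activation or potentiation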
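test system = HEK293 cells with stable M3R and inducible RGS4 | schedule = recording 10 s baseline at 1 Hz, 100 s post-agonist | technique = Fluo4-AM (2 µM) calcium-flux fluorescence, kinetic read | measure = Agonist-evoked peak-minus-minimum fluorescence over baseline, integrated ratio, B score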
Hep lipid drop: hepatic lipid droplet formation modulation; AML12 mouse hepatocytes, oleate lipid droplets, BODIPY imaging; inhibition, % at 6.5 µM; actives 0.4% (n = 240,000); AID 1656;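 active = lipid droplet intensity inhibited by at least 50%, with more than 500 cells counted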
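Assay system: AML12 hepatocytes (mouse); Probe or stimulus: oleic acid at 100 µM to induce lipid droplet formation; Dosing: compound at 6.5 µM only; Schedule: compound with oleate, overnight; Detection: fluorescence imaging, 20x objective, two fields per well; Measure: % inhibition of lipid droplet signal.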
RGS4 block: human RGS4 inhibition; P49798; HEK293 M3R/RGS4 inducible, Fluo-4 calcium flux; stronger effect = higher value; triggered by carbachol at its EC20; B-score at 10 µM; actives 0.45% (n = 310,000); AID 463165;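 active = B-score, a plate-corrected calcium signal, over three deviations above library mean, with baseline fluorescence within five deviations of library mean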;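 note: RGS4 expression induced by doxycycline in cells with stable M3 receptor; B-score is computed from the integrated fluorescence ratio over baseline after carbachol; higher B-score means a larger calcium signal and so more RGS4 inhibition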
Target sequence (P49798 whole entry, looked up): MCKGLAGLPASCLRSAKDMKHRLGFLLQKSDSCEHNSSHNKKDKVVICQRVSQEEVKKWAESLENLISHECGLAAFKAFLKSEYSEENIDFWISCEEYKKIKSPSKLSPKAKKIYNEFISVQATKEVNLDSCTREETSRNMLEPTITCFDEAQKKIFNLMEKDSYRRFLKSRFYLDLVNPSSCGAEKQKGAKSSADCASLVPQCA
MrgX1 antag: blocks BAM8-22 activation of human MrgX1 receptor. MRGX1-HEK293 calcium flux, Fluo-4, BAM8-22 antagonism; stronger effect = lower value. B-score at 10 µM. actives 1.3% (n = 310,000). AID 588676;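 active = calcium-response B-score plate-corrected more than 3 library SD below zero, starting fluorescence within 5 deviations, no agonist response on first addition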;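 note: peak minus trough fluorescence over baseline after final BAM8-22 challenge near maximal dose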
* = called active by the depositor; i = inactive; ? = inconclusive; / = not tested or not shown. Compounds with a hit are over-represented: about 3.8% of the library has one in this group of screens.

SMILES	MrgX1 ag	MrgX1 allo act	RGS4 pot	Hep lipid drop	RGS4 block	MrgX1 antag
CCOc1cc(-c2nnc(NC(=O)c3ccco3)o2)cc(OCC)c1OCC	i	i	i	/	i	-4.87*
CC(=O)Nc1sc(NC(=O)c2ccco2)nc1-c1cccs1	i	i	i	-1.0	i	i
CCOc1ccc(N2CC(C(=O)NCCc3ccc(S(N)(=O)=O)cc3)CC2=O)cc1 (configuration not stated)	i	i	i	-2.1	i	i
O=C(NC1CCCC1)C(c1ccccc1F)N(C(=O)c1ccco1)C1CCCC1 (configuration not stated)	i	i	-7.13*	/	i	i
CCc1ccc(N2CC(O)(c3cccs3)[N+]3=C2SCCC3)cc1 (configuration not stated)	i	i	-7.48*	0.6	i	i
CC(C)c1ccc(/C=C/C(=O)NCc2ccc(S(N)(=O)=O)cc2)cc1	i	i	i	-20.6	i	-6.83*
CC(OC(=O)c1ccccc1Br)C(=O)Nc1nc(-c2cccc([N+](=O)[O-])c2)cs1 (configuration not stated)	i	i	i	30.0	i	-5.51*
CCC1CCCCN1CCCNC(=O)c1cn(CC)c2ccc(S(=O)(=O)N(C)C3CCCCC3)cc2c1=O (configuration not stated)	i	i	i	-16.5	i	i
O=C1N(c2ccc3c(c2)OCCO3)C(c2ccccc2)C1(F)F (configuration not stated)	i	6.93*	i	5.3	i	i
O=c1cc(N2CCCCC2)c(-c2ccccc2)nn1Cc1c(Cl)cccc1Cl	i	i	-7.06*	/	i	i
Cc1ccc(N2C(=O)CC(Nc3ccc(Cl)c(S(=O)(=O)N(C)C)c3)C2=O)c(C)c1 (configuration not stated)	i	i	i	-2.9	i	i
CCOC(=O)c1sc(=S)n(Cc2ccccc2)c1N	47.3*	i	i	/	i	i
CCc1nc(SCC(=O)Nc2cccc(C(F)(F)F)c2)c2c(=O)n(C)c(=O)n(C)c2n1	i	i	i	-26.0	i	i
Cc1nn(C)c(C(=O)N/N=C/c2cc3c(cc2Br)OCO3)c1Br	i	i	i	/	i	i
COC(=O)C1=NN(C(=O)c2cccc(Br)c2)C(O)(c2ccc(Cl)cc2)C1 (configuration not stated)	35.8*	i	i	-4.0	i	i
NC(=O)c1cc([N+](=O)[O-])c(Cl)cc1NCc1ccccn1	i	i	/	/	/	i
Cc1ccc(Cl)cc1N1CCN(C(=O)CSc2nnc3n2C(C)(C)Cc2ccccc2-3)CC1	i	i	-7.03*	-53.1	i	-9.5*
CC(C)C(=O)n1nc(-c2cccnc2)nc1NCc1cccs1	i	i	i	9.9	i	i
CCOC(=O)COc1nc(-c2ccco2)cc(-c2ccco2)c1C#N	i	i	-7.15*	-6.4	i	i
O=C(CCOc1ccccc1)Nc1ccccc1[N+](=O)[O-]	i	i	i	-10.1	i	-5.41*
CC1S/C(=N/N=C/c2ccco2)N(Cc2ccccc2)C1=O (configuration not stated)	i	8*	i	-10.4	i	i
CCN(CC)S(=O)(=O)c1ccc(C)c(NC(=O)COC(=O)c2ccc(C)c(S(=O)(=O)N3CCOCC3)c2)c1	i	i	i	-1.0	i	i
CC(C)(C)C1CCc2c(sc(NC(=O)C3CC=CCC3C(=O)O)c2C#N)C1 (configuration not stated)	i	i	i	2.0	i	i
Cc1cc(=O)n2nc(N3CCCC(C(=O)N4CCc5ccccc54)C3)sc2n1 (configuration not stated)	i	i	-7.65*	-28.1	i	i
Cn1cccc1-c1cc(C(=O)N/N=C/c2ccc(Cl)cc2)[nH]n1	i	i	i	18.5	i	i
SMILES	MrgX1 ag	MrgX1 allo act	RGS4 pot	Hep lipid drop	RGS4 block	MrgX1 antag
Cc1ccc(-n2c(SCC(=O)N(C)C3CCS(=O)(=O)C3)nc3ccccc3c2=O)cc1 (configuration not stated)	i	i	i	9.9	i	i
CCCCNC(=S)Nc1ccc([N+](=O)[O-])cc1	i	i	i	11.7	i	-5.55*
O=C(CCl)N=c1sccn1Cc1ccccc1Cl	i	i	-7.3*	?	i	i
CCN(CC)C(=O)Oc1ccc2ccccc2c1Cl	i	i	i	-10.7	i	i
CC1(C)CC(=O)C([N+](=O)[O-])=C(NCCCC(=O)O)C1	i	i	i	1.9	i	-5.4*
CN1CCC(OC(=O)c2ccccc2Cl)CC1	i	i	-7.19*	-49.2	i	i
Cc1onc(-c2ccccc2)c1C(=O)NCCc1ccncc1	i	i	i	8.8	i	i
Cc1ccc(C(=O)Nc2ncc([N+](=O)[O-])s2)cc1	i	i	i	-33.0	i	-4.54*
NC(=O)c1ccc[n+]([C@H]2O[C@@H](COP(=O)([O-])OP(=O)(O)OC[C@H]3O[C@@H](n4cnc5c(N)ncnc54)[C@H](O)[C@@H]3O)[C@H](O)[C@@H]2O)c1	33.7*	i	/	/	/	i
CSc1nc(C)cc(OCC(=O)N/N=C/c2ccccc2O)n1	i	i	i	5.3	i	i
C[n+]1nc(Nc2ccccc2)sc1-c1ccc(C(=O)O)cc1	/	/	/	-11.2	/	/
COc1ccc(C2SCCN2C(=S)Nc2cccc(C(F)(F)F)c2)cc1 (configuration not stated)	i	i	i	-3.3	i	-5.28*
CC(C)c1ccc(C2C3CSCC=C3C(C#N)=C(N)C2(C#N)C#N)cc1 (configuration not stated)	i	i	-8.73*	-1.0	i	i
CC(C)=CCc1c(O)cc2oc3c(CC=C(C)C)c(O)c(O)c(CC=C(C)C)c3c(=O)c2c1O	i	i	i	5.4	i	-5.64*
Cc1cccc(-c2nnc(-c3cccc(NC(=O)Cc4cccs4)c3)o2)c1	i	i	-7.41*	/	i	i
O=C1/C(=C/c2c[nH]c3ccccc23)CCC/C1=C\c1c[nH]c2ccccc12	i	8.55*	i	-9.0	i	i
CC(=O)O[C@H]1CC(C)(C)C(=C=C/C(C)=C/C=C/C(C)=C/C=C/C=C(C)/C=C/C=C(\C)C(=O)C[C@@]23O[C@]2(C)C[C@@H](O)CC3(C)C)[C@](C)(O)C1	i	i	i	/	i	i
O=c1c(Cl)c(N2CCC3(CC2)OCCO3)cnn1C12CC3CC(CC(C3)C1)C2	i	i	i	0.2	i	i
CC1=[N+](C)N(c2ccccc2)C(=O)C1N=Cc1c(Cl)cccc1Cl (configuration not stated)	30.7*	i	i	25.7	i	i
